Measurements of several laboratories.
Each line is one published result; the experiments were not run side by side.
Target: Tyrosine-protein kinase CSK (CSK, Homo sapiens, UniProt P41240)

N#CC1(c2ccccn2)CCN(Cc2cc(C(=O)O)c(=O)n3ccccc23)CC1
remaining binding (cell-free assay, competition with immobilised ligand; 1 µM): 100%

Cn1cc(-c2cccc(N3CCc4c(sc5c4CC(C)(C)C5)C3=O)c2CO)cc(Nc2ccncn2)c1=O
inhibition (enzyme activity, inhibitor; 1 µM): 4%

COc1ncccc1-c1cnn2ccc(N3CCN(C(=O)OC(C)C)CC3)nc12
remaining binding (binding, competition with immobilised ligand; 1 µM): 100%

CC(C)(C)c1cc(C=C(C#N)C#N)cc(Br)c1O
remaining activity (enzyme activity, inhibitor; 0.5 µM): 106%

Cc1nn(C)cc1-c1nc2c(N3CCN(Cc4ccc(Cl)cc4)CC3)c(Cl)cnc2[nH]1
remaining binding (binding, competition with immobilised ligand; 1 µM): 100%

Cn1cc(-c2cc(F)cc(N3CCn4c(cc5c4CCCC5)C3=O)c2CO)cc(Nc2ccc(N3CCN(C4COC4)CC3)cn2)c1=O
inhibition (enzyme activity, inhibitor; 0.1 µM): 12%

O=C(NCc1ncc(C(F)(F)F)cc1Cl)c1ccc2c(c1)C1(CCS(=O)(=O)CC1)[C@@H](C1CC1)N2S(=O)(=O)c1ccc(F)cc1
remaining binding (cell-free assay, competition with immobilised ligand; 1 µM): 96%

O=c1[nH]c2ccccc2n1C1CCN(Cc2ccc(-c3[nH]c4cc5ncnc5cc4nc3-c3ccccc3)cc2)CC1
remaining activity (enzyme activity; 0.5 µM): 101%

Nc1ncc(-c2nc(N3CCOCC3)nc(N3CCOCC3)n2)c(C(F)F)n1
remaining binding (binding, competition with immobilised ligand; 10 µM): 73%
